In ChEMBL document CHEMBL1821554, “Synthesis and anticancer activity of chalcone-pyrrolobenzodiazepine conjugates linked via 1,2,3-triazole ring side-armed with alkane spacers” (2011):
Active and inactive are the calls of the source. The calls are words filed in the database; no cut-off is given here.

Assays:
A549 = assay: Anticancer activity against human A549 cells by SRB method; assay type: functional
Method in brief: (§1)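 Growth inhibition over a panel of human cancer lines (lung, ovarian, oral, colon, prostate, cervix, breast). Value is the 50% growth-inhibition concentration, reported as the mean ± standard error of the mean of three determinations.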

KB = assay: Anticancer activity against human KB cells by SRB method; assay type: functional; method in brief: as §1
MCF7 [1] = assay: Cell cycle arrest in human MCF7 cells assessed as accumulation at G1 phase at 10 uM after 24 hrs using propidium iodide staining based flow cytometric analysis (reference value: 47.64 +/- 1.49 %); assay type: functional
MCF7 [2] = assay: Cell cycle arrest in human MCF7 cells assessed as accumulation at G0 phase at 10 uM after 24 hrs using propidium iodide staining based flow cytometric analysis (reference value: 1.27 +/- 0.08 %); assay type: functional
MCF7 [3] = assay: Cell cycle arrest in human MCF7 cells assessed as accumulation at G0/G1 phase at 4 uM after 24 hrs using propidium iodide staining based flow cytometric analysis; assay type: functional
Method in brief: (§2)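 MCF-7 cells were seeded at 5 × 10^5 per 60 mm dish and grown for 24 h, then exposed to 4 µM compound for 24 h. Cells were trypsinized, fixed in ice-cold 70% ethanol at 4 °C for 30 min and treated with 1 mg/ml RNase at 37 °C for 30 min. They were stained with propidium iodide/citrate/Triton X-100, and DNA content was read on 20,000 events by flow cytometry. Three independent repeats.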

MCF7 [4] = assay: Cell cycle arrest in human MCF7 cells assessed as accumulation at S phase at 10 uM after 24 hrs using propidium iodide staining based flow cytometric analysis (reference value: 12.92 +/- 1 %); assay type: functional
ZR-75-1 = assay: Anticancer activity against human ZR-75-1 cells by SRB method; assay type: functional; method in brief: as §1
HOP-62 = assay: Anticancer activity against human HOP62 cells by SRB method; assay type: functional; method in brief: as §1
PC-3 = assay: Anticancer activity against human PC3 cells by SRB method; assay type: functional; method in brief: as §1
SiHa = assay: Anticancer activity against human SiHa cells by SRB method; assay type: functional; method in brief: as §1
MCF7 [5] = assay: Induction of cell cycle arrest at G1 phase in human MCF7 cells at 4 uM after 24 hrs using propidium iodide staining based flow cytometric analysis; assay type: functional; method in brief: as §2
COLO 205 = assay: Anticancer activity against human COLO205 cells by SRB method; assay type: functional; method in brief: as §1
MCF7 [6] = assay: Cytotoxicity against human MCF7 cells assessed as reduction in cell viability at 2 uM after 24 hrs by MTT assay; assay type: functional, cell-based
[7] = Anticancer activity against human Gurav cells by SRB method; assay type: functional; method in brief: as §1
[8] = Anticancer activity against human DWD cells by SRB method; assay type: functional; method in brief: as §1
A2780 = assay: Anticancer activity against human A2780 cells by SRB method; assay type: functional; method in brief: as §1
MCF7 [9] = assay: Cell cycle arrest in human MCF7 cells assessed as accumulation at G2/M phase at 10 uM after 24 hrs using propidium iodide staining based flow cytometric analysis (reference value: 38.15 +/- 1.068 %); assay type: functional
MCF7 [10] = assay: Anticancer activity against human MCF7 cells by SRB method; assay type: functional; method in brief: as §1
MCF7 [11] = assay: Cytotoxicity against human MCF7 cells assessed as reduction in cell viability at 4 uM after 24 hrs by MTT assay; assay type: functional, cell-based
Method in brief: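 MCF-7 cells were seeded at 10,000 per well and left overnight, then treated with 4 µM compound for 24 h. MTT was added for 2 h at 37 °C, formazan was solubilized in extraction buffer, and OD was read at 570 nm. Untreated cells served as control. Three independent experiments, SD.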

MCF7 [12] = assay: Induction of apoptosis in human MCF7 cells assessed as down regulation of Bcl2 expression at 4 uM after 24 hrs by ELISA; assay type: functional, cell-based
Method in brief: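 MCF-7 cells were treated with 4 µM compound for 24 h. Lysates were added to Bcl2 antibody-coated wells, followed by biotinylated anti-human Bcl2 monoclonal antibody, and bound Bcl2 was detected with streptavidin-HRP (sandwich ELISA).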

MCF7 [13] = assay: Induction of apoptosis in human MCF7 cells assessed as down regulation of Bcl-xL expression at 4 uM after 24 hrs by Western blot
MCF7 [14] = assay: Downregulation of cyclin D1 protein expression in human MCF7 cells at 4 uM after 24 hrs by Western blot analysis; assay type: functional, cell-based
Method in brief: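 MCF-7 cells at 80% confluency were treated with 4 µM compound for 24 h. Cells were lysed in RIPA buffer with protease inhibitors and protein was quantified by Bradford. 50 µg per lane was run on 12% SDS-PAGE and transferred to PVDF. Blots were probed overnight at 4 °C with rabbit polyclonal anti-cyclin D1, with β-actin as loading control, and detected by chemiluminescence.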

[15] = Down regulation of NF-kappaB activity expressed in human MCF7 cells transfected with NF-kB SEAP plasmid at 4 uM after 24 hrs by chemiluminescence-based luminometric analysis; assay type: cell-based
Method in brief: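 MCF-7 cells were transiently transfected with the NF-kB SEAP plasmid using lipofectamine 2000. After 24 h, cells were treated with 4 µM compound for 24 h. Lysates were assayed with a chemiluminescent reagent and read by luminometry and by 30 min X-ray film exposure. Transfected untreated cells served as control.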

[16] = molecular target: G1/S-specific cyclin-D1 (Homo sapiens) (UniProt P24385); assay: Down regulation of Cyclin D1 promoter activity expressed in human MCF7 cells co-transfected with luciferase gene at 4 uM after 24 hrs by luciferase reporter gene assay; assay type: cell-based
Sequence of G1/S-specific cyclin-D1 (Homo sapiens) (P24385 whole entry): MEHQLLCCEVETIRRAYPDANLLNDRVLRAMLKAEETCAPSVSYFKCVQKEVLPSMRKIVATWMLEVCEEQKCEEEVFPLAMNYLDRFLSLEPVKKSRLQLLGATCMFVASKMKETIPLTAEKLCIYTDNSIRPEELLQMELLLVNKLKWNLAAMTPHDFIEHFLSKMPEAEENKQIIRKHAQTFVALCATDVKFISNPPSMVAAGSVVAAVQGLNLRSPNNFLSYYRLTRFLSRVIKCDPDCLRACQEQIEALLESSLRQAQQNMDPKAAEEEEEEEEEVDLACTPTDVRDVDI
Method in brief: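 MCF-7 cells were transfected for 24 h with the cyclin D1 promoter (−1745) luciferase construct, which contains an NF-kB site. Cells were then treated with 4 µM compound (final) for a further 24 h, and lysate luciferase was measured by luminometer. Untransfected cells served as negative control and transfected untreated cells as control.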

| SMILES | GI50 (A549) | GI50 (KB) | Activity (MCF7 [1]) | Activity (MCF7 [2]) | Activity (MCF7 [3]) | Activity (MCF7 [4]) | GI50 (ZR-75-1) | GI50 (HOP-62) | GI50 (PC-3) | GI50 (SiHa) | Activity (MCF7 [5]) | GI50 (COLO 205) | Activity (MCF7 [6]) | GI50 [7] | GI50 [8] | GI50 (A2780) | Activity (MCF7 [9]) | GI50 (MCF7 [10]) | Activity (MCF7 [11]) | Activity (MCF7 [12]) | further results |
| --- | --- | --- | --- | --- | --- | --- | --- | --- | --- | --- | --- | --- | --- | --- | --- | --- | --- | --- | --- | --- | --- |
| COc1cc(/C=C/C(=O)c2ccccc2O)ccc1OCCCCCn1cc(COc2cc3c(cc2OC)C(=O)N2CCC[C@H]2C=N3)nn1 | 170 nM | 180 nM | 46.39% | 7.81% | 56.23% | 9.89% | 170 nM | 2560 nM | 2040 nM | 2710 nM | Active | 140 nM | inactive | 160 nM | 2300 nM | 140 nM | 35.88% | 2100 nM |  |  |  |
| COc1ccc(/C=C/C(=O)c2ccc(O)cc2)cc1O |  |  | 51.61% | 10.15% | 64.11% | 6.55% |  |  |  |  |  |  |  |  |  |  | 31.5% |  | Active |  |  |
| COc1cc(/C=C/C(=O)c2cc(Cl)ccc2O)ccc1OCCCCn1cc(COc2cc3c(cc2OC)C(=O)N2CCC[C@H]2C=N3)nn1 | 190 nM | 2660 nM | 50.63% | 10.51% | 61.38% | 7.74% | 190 nM | 2500 nM | 160 nM |  | Active | < 100 nM | inactive | 1660 nM | < 170 nM | 130 nM | 31.07% | 160 nM |  |  |  |
| COc1cc(/C=C/C(=O)c2ccccc2O)ccc1OCCCCn1cc(COc2cc3c(cc2OC)C(=O)N2CCC[C@H]2C=N3)nn1 | < 160 nM | 170 nM | 77.47% | 10.79% | 89.1% | 4.99% | 150 nM | 160 nM | 130 nM | 140 nM | Active |  | inactive | 120 nM | < 130 nM | 100 nM | 7.07% | 140 nM | Active | Active | Activity (MCF7 [13]): Active; Activity (MCF7 [14]): Active; Activity [15]: Active; Activity [16]: Active |
| COc1cc2c(cc1O)N=C[C@@H]1CCCN1C2=O | 160 nM | 170 nM | 61.81% | 7.62% | 71.1% | 9.67% |  | 150 nM | 200 nM | 170 nM |  | 110 nM |  | 160 nM |  | 140 nM | 20.89% | 170 nM | Active | Active | Activity (MCF7 [13]): Active; Activity (MCF7 [14]): Active; Activity [15]: Active; Activity [16]: Active |
| COc1cccc2c1C(=O)c1c(O)c3c(c(O)c1C2=O)C[C@@](O)(C(=O)CO)C[C@@H]3O[C@H]1C[C@H](N)[C@H](O)[C@H](C)O1 [DOXORUBICIN] |  | 170 nM |  |  |  |  |  | 140 nM |  | 170 nM |  | 140 nM |  | 170 nM | 100 nM | 160 nM |  | 170 nM |  |  |  |
